Here are results for seven molecules from ChEMBL document CHEMBL3400039, “Design, synthesis and in vitro cell-based evaluation of the anti-cancer activities of hispolon analogs” (Bioorg Med Chem, 2015).

pIC50: −log10 of the molar value. Active and inactive are the calls of the source. No cut-off for these calls is given here. Bounds are passed on as bounds.

Assay [1] has as its system HEK293. Briefly: Resistance index, ratio of IC50 for HEK293 cells expressing ABCB1 to IC50 for HEK293 cells expressing pcDNA3.1. Set-up: species or system Homo sapiens. In outline:
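Fold resistance is the IC50 in P-glycoprotein-overexpressing HEK293/ABCB1 cells divided by the IC50 in empty-vector HEK293/pcDNA3.1 cells. IC50s from the 72 h MTT assay; paclitaxel was the positive-control ABCB1 substrate.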

A short description of assay [2]: Cytotoxicity against human HCT116 cells after 72 hrs by MTT assay. To be noted: HCT-116, 72 h. Format: functional, cell-based. In outline: (§1)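 Cells kept as adherent monolayers in DMEM with 10% FBS, 37°C, 5% CO2. Trypsin-harvested, seeded at 5 × 10^3 cells/well, then exposed to compound at 0.1 to 100 µM for 72 h. MTT (4 mg/ml) added for 4 h, formazan dissolved in DMSO, absorbance read at 570 nm. At least three experiments, each in triplicate; mean±SD.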
On the technique in general: Tetrazolium dyes change colour on reduction, which living cells bring about.

Assay [3] relates to HEK293. Briefly: Cytotoxicity against HEK293 cells expressing ABCB1 after 72 hrs by MTT assay. Format: functional, cell-based. To be noted: Homo sapiens, HEK293, 72 h. In outline: as §1
The next assay concerns MDA-MB-231. Briefly: Cytotoxicity against human MDA-MB-231 cells after 72 hrs by MTT assay. Format: functional, cell-based. To be noted: MDA-MB-231, 72 h. In short, it runs like this: as §1
Assay [4] concerns HEK293. Nature of the assay: Cytotoxicity against HEK293 cells expressing pcDNA3.1 after 72 hrs by MTT assay. Format: cell-based. To be noted: Homo sapiens, HEK293, 72 h. In outline: as §1
Assay [5] is described as follows: Cytotoxicity against human S1 cells after 72 hrs by MTT assay. Format: functional, cell-based. Particulars: S1, 72 h. In short, it runs like this: as §1
The nature of assay [6]: Cytotoxicity against mouse NIH/3T3 cells after 72 hrs by MTT assay. To be noted: NIH3T3, 72 h. The class given is cell-based. In outline: as §1
The next assay deals with MCF7. Nature of the assay: Cytotoxicity against human MCF7 cells after 72 hrs by MTT assay. The class given is functional, cell-based. To be noted: MCF7, 72 h. In outline:
as §1

Assay [7] is described as follows: Cytotoxicity against human PC3 cells after 72 hrs by MTT assay. Particulars: PC-3, 72 h. Format: functional, cell-based. In outline:
as §1

The next assay concerns MDCK. Briefly: Cytotoxicity against MDCK cells after 72 hrs by MTT assay. Format: cell-based. To be noted: Canis lupus familiaris. In short, it runs like this:
as §1

A further assay deals with DU-145. Briefly: Cytotoxicity against human DU145 cells after 72 hrs by MTT assay. Format: functional, cell-based. To be noted: DU-145, 72 h. In outline: as §1
A further assay has as its system PC-3. Briefly: Induction of morphological changes in human PC3 cells up to 100 uM after 68 hrs by inverted microscopy. Format: functional, cell-based. In short, it runs like this:
(§2)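 Cells grown in DMEM/10% FBS and treated in triplicate for 68 h. Photographed with an inverted microscope at 20X alongside untreated wells. Images scored double-blind for cell size, shape, number and debris.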

A further assay relates to HCT-116. Briefly: Induction of morphological changes in human HCT116 cells up to 100 uM after 68 hrs by inverted microscopy. The class given is functional, cell-based. In outline:
as §2

On to `COc1ccc(/C=C/c2cc(C)n[nH]2)cc1`, for which the “Ratio IC50” value with HEK293 [1] is on record as 1.3. Moreover, the pIC50 is 5.03 in [2]; 4.78 with HEK293 [3]; 4.97 in the assay with MDA-MB-231; 4.89 in the assay on HEK293 [4]; 5.08 in assay [5]; 4.70 in assay [6]. Moreover, the results for the negative-log IC50 (pIC50) (in the assay on MCF7; in assay [7]) were 5.01 and 5.05, respectively.
For the molecule `COc1ccc(/C=C/c2cc(C)no2)cc1OC`, the pIC50 in the assay with MDCK is 4.35; in [2], 4.06; in the assay with HEK293 [3] it was 4.11; with DU-145, less than 4.00; in the assay on HEK293 [4], 4.20; in assay [5], less than 4.00. Besides, the pIC50 in assay [6] was 4.03; in the assay with MCF7 it was less than 4.00; in [7] it was less than 4.00. In addition, in the assay with HEK293 [1], the “Ratio IC50” value was 1.2.
In the case of `CC(=O)/C=C(O)/C=C/c1ccc(O)c(O)c1` [HISPOLON], the pIC50 is 4.44 in the assay with MDCK; 5.28 in [2]; 5.02 in the assay with HEK293 [3]; 4.49 in the assay with MDA-MB-231; 4.54 in the assay with DU-145; 5.14 in the assay with HEK293 [4]. Also, the pIC50 in assay [5] was 5.08; in [6], 4.29; with MCF7, 5.10; in [7], 4.89. Further, the “Ratio IC50” value in the assay on HEK293 [1] turned out to be 1.3.
`COc1ccc(/C=C/c2cc(C)no2)cc1`: the pIC50 is 4.15 in the assay with MDCK; 4.65 in assay [2]; 4.18 in the assay with HEK293 [3]; less than 4.00 in the assay on DU-145; 4.23 in the assay on HEK293 [4]; 4.12 in assay [5]. The pIC50 (in [6]; with MCF7; in [7]) was less than 4.00 throughout. Also, the “Ratio IC50” value in the assay with HEK293 [1] is reported as 1.1.
With `Cc1cc(/C=C/c2ccc(O)c(O)c2)on1`, in the assay on HEK293 [1], the “Ratio IC50” value is reported as 0.9. The pIC50 was 5.28 in assay [2]; 4.93 in the assay with HEK293 [3]; 5.05 in the assay with MDA-MB-231; 4.98 with DU-145; 4.89 with HEK293 [4]; 5.10 in assay [5]. Moreover, the pIC50 in [6] was 4.58; with MCF7, 5.20; in assay [7], 5.48.
Turning to `COc1ccc(/C=C/C(=O)CC(C)=O)cc1OC`, the pIC50 with MDCK is 5.00; in assay [2], 5.33; in the assay with HEK293 [3] it was 4.97; in the assay with MDA-MB-231 it was 4.37; with DU-145, 5.09; in the assay with HEK293 [4], 5.09. The pIC50 in assay [5] was 5.03; in assay [6], 4.74; with MCF7, 4.97; in assay [7] it was 5.05. Moreover, in the assay on HEK293 [1], the “Ratio IC50” value was 1.3.
For the molecule `COc1cc(CCC(=O)CC(C)=O)ccc1O`, the negative logarithm of the IC50 (pIC50) in the assay on MDCK is 4.14; in assay [2] it was 4.09; with HEK293 [3], 4.03; with MDA-MB-231, less than 4.00; in assay [5], 4.01; in the assay on MCF7, less than 4.00. In assay [7], this molecule had a pIC50 of less than 4.00. In the assay with HEK293 [1], the “Ratio IC50” value stood at 1. In addition, the outcome with PC-3 and in the assay on HCT-116 was inactive.

In general, pIC50 refers to the negative decadic logarithm of the IC50, by convention in mol/L. Read a low pIC50 as a large IC50.
